Screening data as filed in PubChem BioAssay.
LEDGF integ inh – blocks HIV-1 LEDGF/p75-dependent DNA integration. TR-FRET IN-LEDGF/p75 DNA integration, Eu/Cy5. inhibition, % at 3.7 µM. 0.64% of 370,000 active. AID 743269;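 active means inhibition above the screen-wide mean plus 3 SD, cut at about 13% in these data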;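 further: signal is the Cy5 over europium emission ratio at 671 and 618 nm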
MBD2 DNA inh – blocks human MBD2 binding to methylated DNA; Q9UBB5; 0.31% of 370,000 active; inhibition, % at 4.4 µM; AID 686964; TR-FRET, MBD2 binding to methylated oligonucleotide; in the data active means inhibition above about 13%
Target sequence (Q9UBB5 whole entry, looked up): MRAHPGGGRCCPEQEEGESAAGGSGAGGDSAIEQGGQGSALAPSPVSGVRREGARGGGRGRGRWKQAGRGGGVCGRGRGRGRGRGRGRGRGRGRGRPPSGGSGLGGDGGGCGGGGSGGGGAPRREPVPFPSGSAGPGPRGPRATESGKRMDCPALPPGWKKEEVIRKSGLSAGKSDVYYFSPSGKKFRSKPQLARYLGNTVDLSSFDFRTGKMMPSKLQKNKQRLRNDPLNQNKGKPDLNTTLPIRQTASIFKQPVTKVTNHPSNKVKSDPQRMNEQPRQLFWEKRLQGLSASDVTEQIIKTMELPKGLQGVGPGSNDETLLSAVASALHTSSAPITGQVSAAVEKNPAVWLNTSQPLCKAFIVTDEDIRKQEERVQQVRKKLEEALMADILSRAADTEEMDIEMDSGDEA
TDP2 absorb – blocks human TDP2 phosphodiesterase activity; O95551; recombinant TDP2, T5PNP hydrolysis, p-nitrophenol absorbance 415 nm; AID 720702; 0.34% of 370,000 active; inhibition, % at 12.8 µM;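 active means inhibition above the mean of all tested compounds plus 3 SD, set per campaign, cut at about 25% in these data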
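Material: recombinant human TDP2; quantity: TDP2 enzyme at 120 nM final; medium: Tris-HCl pH 7.5 with MgCl2; compound: single concentration, 12.8 µM nominal, with 1% DMSO; incubation: 2 h enzyme incubation at 37 °C; signal: epi absorbance; measure: percent inhibition; benchmarks: high control without enzyme, low control DMSO plus TDP2; repeats: singlicate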
UHRF1 binding – UHRF1 methyl-DNA binding inhibition | Q96T88 | UHRF1 binding to methylated oligo, TR-FRET | inhibition, % at 4.4 µM | 0.75% of 370,000 active; in the data active means inhibition above about 21%;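 further: UHRF1 SRA domain binding a hemimethylated CpG hairpin DNA probe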
UHRF1 DNA bind – inhibits human UHRF1 binding to methylated oligonucleotide, MBD2 counter-screen; shares compounds with MBD2 DNA inh; TR-FRET; inhibition, % at 4.4 µM; 25% of 1,000 active; in the data active means inhibition above about 21%;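 further: UHRF1 SRA domain binding a labeled hemimethylated CpG hairpin DNA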
MBD2 confirm – MBD2-DBD methyl-DNA binding inhibition, TR-FRET confirmation. TR-FRET MBD2-DBD binding to methylated oligonucleotide. shares compounds with MBD2 DNA inh. 26% of 1,000 active. inhibition, % at 4.4 µM
TDP2 confirm – human TDP2 inhibition, confirmation; shares compounds with TDP2 absorb; recombinant human TDP2, absorbance read-out; inhibition, % at 12.8 µM; 22% of 1,100 active; AID 743263; in the data active means inhibition above about 25%
IN multimer up – counter-screen for LEDGF/p75 integration inhibitors: HIV-1 integrase multimerization activators; TR-FRET HIV-1 integrase multimerization, biochemical; shares compounds with LEDGF integ inh; activation, % at 7.7 µM; AID 1053131; 17% of 2,000 active; in the data active means activation above about 8.9%
TRFRET interf – counter-screen for LEDGF/p75 integration inhibitors: TR-FRET optical interference; shares compounds with LEDGF integ inh; TR-FRET optical interference counterscreen, HIV-1 IN multimerization; inhibition, % at 7.7 µM; 2,000 tested, under 10 active; AID 1053135;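 active means inhibition above the mean over all tested compounds plus 3 SD, which no compound reached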
LEDGF integ conf – confirmation of HIV-1 LEDGF/p75-dependent integration inhibitors | shares compounds with LEDGF integ inh | TR-FRET LEDGF/p75-dependent HIV-1 integration, biochemical | inhibition, % at 3.7 µM | 36% of 2,000 active | AID 1053136
Large screens that a line does not name were inactive (follow-up assays come after a bar, where shown). Shown are actives, neighbours in structure and some others; about 1.6% of the full set was active somewhere. Unless noted, no stated cut-off is given here; in the data, active means inhibition above about 14%; inactive means the rest.

Cc1cc2nc3c(=O)[nH]c(=S)[nH]c3nc2cc1NC(=O)C(F)(F)F	LEDGF integ inh 74, MBD2 DNA inh 33, UHRF1 binding 28 | UHRF1 DNA bind inactive | MBD2 confirm inactive | IN multimer up 12 | TRFRET interf inactive | LEDGF integ conf inactive
O=C(C(=O)N1CCC(CNC(=O)c2ccccc2F)CC1)c1cc2ccccc2o1	none
CCCCCCCCN1C(=O)[C@@H](CC(=O)N2CCSCC2)C[C@@]2(C(=O)OC)C1=C[C@H](C1CCCC1)O[C@@H]2C	none
O=C(CCS(=O)(=O)c1ccc(Br)cc1)N1CCN(c2ccc(F)cc2)CC1	LEDGF integ inh 19, MBD2 DNA inh 26, UHRF1 binding 73 | UHRF1 DNA bind inactive | MBD2 confirm inactive | IN multimer up inactive | TRFRET interf inactive | LEDGF integ conf inactive
Cc1ccc(CNC(=O)OC2CC3CC2[C@H]2CCCCN2C3=O)cc1 (stereo partly drawn)	none
O=[N+]([O-])c1cccc(I)c1	LEDGF integ inh 65, MBD2 DNA inh 59, UHRF1 binding 88 | UHRF1 DNA bind inactive | MBD2 confirm inactive | IN multimer up inactive | TRFRET interf inactive | LEDGF integ conf inactive
O=C(C=Cc1ccco1)c1ccco1	LEDGF integ inh 73, MBD2 DNA inh 20, UHRF1 binding 58 | UHRF1 DNA bind inactive | MBD2 confirm inactive | IN multimer up inactive | TRFRET interf inactive | LEDGF integ conf inactive
CCOc1ccc(Br)cc1S(=O)(=O)Nc1ccc(C(=O)OCC(=O)N(C)c2ccccc2)cc1	none
O=S(=O)(O)c1cc(O)c2cc(Nc3ccccc3)ccc2c1	LEDGF integ inh 16, MBD2 DNA inh 26, UHRF1 binding 33 | UHRF1 DNA bind 31 | MBD2 confirm 14 | IN multimer up 41 | TRFRET interf inactive | LEDGF integ conf 44
CCCCn1c(NS(=O)(=O)c2ccccc2)c(S(=O)(=O)c2ccc(C)cc2)c2nc3ccccc3nc21	LEDGF integ inh 23, MBD2 DNA inh 21, TDP2 absorb 89 | UHRF1 DNA bind inactive | MBD2 confirm 14 | TDP2 confirm 95 | IN multimer up inactive | TRFRET interf inactive | LEDGF integ conf 73
N#Cc1c(SCC(=O)Nc2nccs2)sc2c(O)cc(=O)[nH]c12	LEDGF integ inh 18, MBD2 DNA inh 35, UHRF1 binding 77 | UHRF1 DNA bind 27 | MBD2 confirm 15 | IN multimer up 44 | TRFRET interf inactive | LEDGF integ conf 34
CCOc1cccc(=O)c2c(C)n(-c3ccc(C(=O)O)cc3)c(C)c12	LEDGF integ inh 76, MBD2 DNA inh 31, UHRF1 binding 88 | UHRF1 DNA bind inactive | MBD2 confirm inactive | IN multimer up inactive | TRFRET interf inactive | LEDGF integ conf 30
O=C(Cc1nnc(NC(=O)c2ccccc2)s1)N/N=C/c1ccco1	LEDGF integ inh 36, MBD2 DNA inh 19, UHRF1 binding 27 | UHRF1 DNA bind inactive | MBD2 confirm inactive | IN multimer up inactive | TRFRET interf inactive | LEDGF integ conf inactive
O=C(/C=C/c1ccco1)N(c1ccccn1)c1ccccn1	LEDGF integ inh 22, MBD2 DNA inh 23, UHRF1 binding 52 | UHRF1 DNA bind 57 | MBD2 confirm 28 | IN multimer up inactive | TRFRET interf inactive | LEDGF integ conf 46
CCC1=NN2C(=N)/C(=C\c3ccc(SCc4ccco4)o3)C(=O)N=C2S1	LEDGF integ inh 50, MBD2 DNA inh 20, UHRF1 binding 56 | UHRF1 DNA bind inactive | MBD2 confirm inactive | IN multimer up inactive | TRFRET interf inactive | LEDGF integ conf 27
O=C(Cc1cccc2ccccc12)NN1C(=O)CSC1=S	none
CC(C)C(=O)Oc1ccc(CO)cc1[C@H](CCN(C(C)C)C(C)C)c1ccccc1	none
O=C1CC(c2ccc(O)c(O)c2)Oc2c1ccc(O)c2O (stereo not drawn)	LEDGF integ inh 93, MBD2 DNA inh 35, UHRF1 binding 64 | UHRF1 DNA bind 27 | MBD2 confirm inactive | IN multimer up 57 | TRFRET interf inactive | LEDGF integ conf 91
Cc1c(NC(=O)CN2CCN(c3ccccc3)CC2)c(=O)n(-c2ccccc2)n1C	none
CC(=O)Nc1ccc(NC(=O)CSc2nnc(C)c(=O)n2N)cc1	none
C#CCNC(=O)C[C@@H]1C(=O)N(Cc2ccc(OC)cc2)C2=CCN(C(=O)OC(C)(C)C)C[C@]21C(=O)OCC	none
Cc1ccccc1N1CC(=O)N(c2ccccc2C)CC1=O	none
O=C(O)c1ccc2nc(-c3ccco3)c(-c3ccco3)nc2c1	LEDGF integ inh 86, MBD2 DNA inh 69, TDP2 absorb 34, UHRF1 binding 93 | UHRF1 DNA bind 73 | MBD2 confirm 23 | TDP2 confirm inactive | IN multimer up 73 | TRFRET interf inactive | LEDGF integ conf 76
COc1cccc(-n2c(SCC(=O)NCCc3ccccc3)nnc2-c2ccoc2C)c1	LEDGF integ inh 14, MBD2 DNA inh 17, UHRF1 binding 28 | UHRF1 DNA bind inactive | MBD2 confirm inactive | IN multimer up inactive | TRFRET interf inactive | LEDGF integ conf inactive
O=S(=O)(c1ccc2nc(-c3ccco3)c(-c3ccco3)nc2c1)N1CCOCC1	LEDGF integ inh 67, MBD2 DNA inh 14, UHRF1 binding 30 | UHRF1 DNA bind inactive | MBD2 confirm inactive | IN multimer up inactive | TRFRET interf inactive | LEDGF integ conf 45
Cc1nc2ccccc2c(=O)n1/N=C/c1ccc(O)c(O)c1O	LEDGF integ inh 61, MBD2 DNA inh 27, UHRF1 binding 37 | UHRF1 DNA bind inactive | MBD2 confirm inactive | IN multimer up 18 | TRFRET interf inactive | LEDGF integ conf 80
Cc1ccc(C)n1/N=C1/NC(=O)CS1	LEDGF integ inh 58, MBD2 DNA inh 39, UHRF1 binding 76 | UHRF1 DNA bind 48 | MBD2 confirm 17 | IN multimer up inactive | TRFRET interf inactive | LEDGF integ conf 66
Cc1ccccc1CN[C@@H]1CC[C@@]23CCCN2C(=O)CCC[C@H]3C1	none
COc1ccc(-c2nnc(SCC(=O)Nc3ccc(S(=O)(=O)Nc4nccs4)cc3)n2-c2ccc(OC)cc2)cc1	none
O=C(CCCCl)NC1=NN(c2ccccc2)C(=O)C1	none
